# Results from different studies.
# pEC50, pIC50: −log10 of the molar value.
SMILES,tested on,assay,test system,conditions,quantity,result
CCCN(c1ccc(F)cc1)c1c(-c2ccccn2)nc2ccccn12,Leishmania infantum,parasite growth,,"5 days, intracellular, amastigote",pEC50,5.80
COc1ccc2occ(/C=C/c3cc(OC)c(OC)c(OC)c3)c(=O)c2c1,HSC-2,"cell growth or viability, MTT",,21 h,CC50,5.1 µM
COc1ccc(C=NNC(=O)c2sc(Nc3ccccc3)c(C(=O)Nc3ccc(OC)cc3)c2NC(C)=O)cc1,HCT-116,"cell growth or viability, SRB",,"10 nM, 48 h",viability,86.1%
c1ccc(-c2nc3n(c2-c2ccncc2)CCC3)nc1,Leishmania infantum,parasite growth,,"intracellular, amastigote",pIC50,< 4.19
O=C(O)CN1C(=O)/C(=C/c2c3ccccc3c(-c3ccc(N(c4ccccc4)c4ccccc4)cc3)c3ccccc23)SC1=S,Streptococcus mutans,"microbial growth, broth dilution",ATCC25175,,MIC,> 1000 µg/mL
Cc1c(C)c2c(c(C)c1O)CCC(C)(C(=O)O)O2 (centres unmarked),,"lipid peroxidation, inhibitor",,,IC50,107 µg/mL
O=C(O)CN1C(=O)/C(=C/c2ccc(-c3ccc(N(c4ccccc4)c4ccccc4)cc3)cc2)SC1=S,Streptococcus pyogenes,"microbial growth, broth dilution",ATCC19615,,MIC,15.6 µg/mL
COc1ccc(NC(=O)c2c(Nc3ccccc3)sc(C#N)c2NC(=O)CNc2ccccc2Cl)cc1,HCT-116,"cell growth or viability, SRB",,"0.1 µM, 48 h",viability,64.3%
NC(=O)N1c2ccccc2C=Cc2ccccc21,,MES seizures,rat,oral,ED50,10.9 mg/kg
FC(F)(F)c1cccc(Nc2c(-c3ccccn3)nc3ccccn23)c1,Leishmania infantum,parasite growth,,"5 days, intracellular, amastigote",pEC50,5.20
COc1ccc(NC(=O)c2c(Nc3ccccc3)sc(C(=O)NN=Cc3ccc(C)cc3)c2NC(C)=O)cc1,HCT-116,"cell growth or viability, SRB",,"1 µM, 48 h",viability,76.4%
COc1cc(OC)cc(-c2c(-c3ccccn3)nc3n2CCC3)c1,Leishmania infantum,parasite growth,,"5 days, intracellular, amastigote",pEC50,5.90
O=C(O)CN1C(=O)/C(=C/c2ccc(-c3ccc(N(c4ccccc4)c4ccccc4)cc3)c3ccccc23)SC1=S,Streptococcus mutans,"microbial killing, broth dilution",ATCC25175,,MBC,> 1000 µg/mL
CS(=O)(=O)c1ccc2nc(-c3ccccn3)c(Nc3ccc(F)cc3)n2c1,Leishmania infantum,parasite growth,,"intracellular, amastigote",pIC50,4.49
O=C(O)CN1C(=O)/C(=C/c2ccc(-c3ccc(N(c4ccccc4)c4ccccc4)cc3)c3ccccc23)NC1=S,Streptococcus mutans,"microbial growth, broth dilution",ATCC25175,,MIC,> 1000 µg/mL
Cc1ccc2nc(-c3ccccn3)c(CN(CC(C)C)c3cccc(C(F)(F)F)c3)n2c1,Leishmania infantum,parasite growth,,"intracellular, amastigote",pEC50,5.50
O=C(O)CN1C(=O)/C(=C/c2c3ccccc3c(-c3ccc(N(c4ccccc4)c4ccccc4)cc3)c3ccccc23)NC1=S,Streptococcus pyogenes,"microbial killing, broth dilution",ATCC19615,,MBC,> 1000 µg/mL
COc1ccc(NC(=O)c2c(Nc3ccccc3)sc(C#N)c2NC(=O)CNc2ccc(Cl)cc2)cc1,HCT-116,"cell growth or viability, SRB",,"100 µM, 48 h",viability,33.5%
O=C1NC(=S)N/C1=C\c1ccc(-c2ccc(N(c3ccccc3)c3ccccc3)cc2)cc1,Streptococcus pyogenes,"microbial growth, broth dilution",ATCC19615,,MIC,> 1000 µg/mL
COc1ccc(NC(=O)c2c(Nc3ccccc3)sc(C(=O)NN=Cc3ccc(Br)cc3)c2NC(C)=O)cc1,HCT-116,"cell growth or viability, SRB",,"1 µM, 48 h",viability,72.8%
